Drawing on ChEMBL document CHEMBL3098128, “Design and synthesis of tamoxifen derivatives as a selective estrogen receptor down-regulator” (Bioorg Med Chem Lett, 2014), this text covers Activity and inhibition for seven molecules.

The source made the active and inactive calls. The calls are words filed in the database; no cut-off is given here.

Experiment [1] concerns MCF7. Nature of the experiment: Downregulation of ERalpha protein levels in human MCF7 cells at 10 uM after 6 hrs by Western blot method. It is filed as functional, cell-based. A digest of the protocol:
(§1)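 MCF-7 breast cancer cells were incubated with compound or DMSO vehicle for 6 h. Compound was given at 10 µM in single-dose comparisons, or at 1 to 30 µM in the dose series. Whole-cell protein was extracted and ERα protein level was assessed by Western blotting.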
(In general: Immunoblotting shows a protein as a band on a membrane.)

Experiment [2] deals with MCF7. Briefly: Downregulation of ERalpha protein levels in human MCF7 cells after 6 hrs by Western blot method. It is filed as functional, cell-based. A digest of the protocol:
as §1

Experiment [3] deals with MCF7. Briefly: Downregulation of ERalpha protein levels in human MCF7 cells at 30 uM after 6 hrs by Western blot method. The class given is functional, cell-based. A digest of the protocol: as §1
For experiment [4], the target named is T1, Estrogen receptor (Homo sapiens) (UniProt P03372).
T1 sequence (whole entry): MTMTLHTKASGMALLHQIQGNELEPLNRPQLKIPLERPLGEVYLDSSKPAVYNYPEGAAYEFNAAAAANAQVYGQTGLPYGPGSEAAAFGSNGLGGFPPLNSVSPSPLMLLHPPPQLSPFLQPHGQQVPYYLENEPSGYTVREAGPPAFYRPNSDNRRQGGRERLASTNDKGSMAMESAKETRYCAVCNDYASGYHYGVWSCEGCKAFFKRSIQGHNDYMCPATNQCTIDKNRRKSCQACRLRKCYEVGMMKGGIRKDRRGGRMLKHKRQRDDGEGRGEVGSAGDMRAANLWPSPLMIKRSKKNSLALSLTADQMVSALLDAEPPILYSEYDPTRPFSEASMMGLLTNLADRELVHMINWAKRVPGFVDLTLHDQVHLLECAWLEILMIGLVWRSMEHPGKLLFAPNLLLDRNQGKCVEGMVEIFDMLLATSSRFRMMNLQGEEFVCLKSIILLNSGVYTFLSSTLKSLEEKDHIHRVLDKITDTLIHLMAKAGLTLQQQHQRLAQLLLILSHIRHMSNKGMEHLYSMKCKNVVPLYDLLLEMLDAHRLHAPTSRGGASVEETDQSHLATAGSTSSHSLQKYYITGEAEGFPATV
Briefly: Antagonist activity at ERalpha in human MCF7 cells assessed as inhibition of E2-induced pS2 mRNA expression after 9 hrs by RT-PCR analysis. The class given is cell-based. A digest of the protocol:
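MCF-7 cells treated with compound across 0.1 to 10 µM, with or without 10 nM E2, for 9 h. Total RNA was extracted and reverse-transcribed. pS2 mRNA was quantified by real-time PCR.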

The test system of experiment [5] is MCF7. Nature of the experiment: Downregulation of ERalpha protein levels in human MCF7 cells at 10 uM after 6 hrs by Western blot method in presence of proteasome inhibitor MG132. The class given is functional, cell-based.
The subject of experiment [6] is MCF7. Nature of the experiment: Upregulation of ERalpha protein levels in human MCF7 cells at 10 uM after 6 hrs by Western blot method. The class given is functional, cell-based. An outline of the steps: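 MCF-7 human breast cancer cells exposed to 10 µM compound or DMSO vehicle for 6 h. Whole-cell protein extracted, and ERα protein level assessed by Western blotting against the DMSO-treated control.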

For experiment [7], the system named is MCF7. Nature of the experiment: Downregulation of ERalpha protein levels in human MCF7 cells at 1 to 30 uM after 6 hrs by Western blot method. It is filed as functional, cell-based. A digest of the protocol: as §1

Take `CCCCCCCCCCCCN(C)CCOc1ccc(/C(=C(/CC)c2ccccc2)c2ccc(O)cc2)cc1`: the outcome with MCF7 [1] was inactive.
On the same count and under the same terms, in the case of `CCCCCCCCCCCCCCCCCCNCCOc1ccc(/C(=C(/CC)c2ccccc2)c2ccc(O)cc2)cc1` it was “inactive”.
For the molecule `CCCCCCCCCCCCNCCOc1ccc(/C(=C(/CC)c2ccccc2)c2ccc(O)cc2)cc1`, the Activity result in the experiment with MCF7 [2] is “Dose-dependent effect”. In addition, the outcome with MCF7 [1] and in the experiment on MCF7 [3] was Active. In experiment [4], the inhibition entry is “Dose-dependent effect”. For the same molecule, in the experiment with MCF7 [5], the outcome was inactive.
Turning to `CC/C(=C(\c1ccc(O)cc1)c1ccc(OCCNC)cc1)c1ccccc1`, in the experiment with MCF7 [6], the result was Active.
As to `CCCCCCCCCCCCN(CCCCCCCCCCCC)CCOc1ccc(/C(=C(/CC)c2ccccc2)c2ccc(O)cc2)cc1`, the outcome in the experiment on MCF7 [1] was inactive.
Regarding `CCCCCCNCCOc1ccc(/C(=C(/CC)c2ccccc2)c2ccc(O)cc2)cc1`, the result with MCF7 [1] and in the experiment on MCF7 [7] was inactive.
On to `CCC(=C(c1ccc(O)cc1)c1ccc(OCCN(C)C)cc1)c1ccccc1`, for which the outcome in the experiment on MCF7 [6] was Active.
